# Sampled rows, rich in hits. Any-hit rate of the full collection: about 3.4%.
# MC4R ag barr – MC4R agonists recruiting beta-arrestin, primary screen, cell-based, luminescence, agonist arm of biased-ligand search; U2OS MC4R beta-arrestin complementation; percent of melanotan II response, DMSO zero; activation, % at 8.9 µM; 360,000 tested, 0.98% active;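 active = activation above a per-plate cutoff, the mean activation of sample wells on that plate plus 3 SD, cut at about 8% in these data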
# m5-HT2A agonist – mouse Htr2a agonists via beta-arrestin recruitment, primary screen, cell-based, luminescence; 360,000 tested, 0.66% active; AID 624169, 2012; activation, % at 7.6 µM; CHO-K1 mHTR2A beta-arrestin complementation; percent of 30 µM serotonin response;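 active = activation above a run cutoff, the mean activation of all tested compounds plus 3 SD, cut at about 14% in these data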;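 note: 0% = plate median of compound wells and 100% = 30 µM serotonin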
# Target sequence (P35363 whole entry, looked up): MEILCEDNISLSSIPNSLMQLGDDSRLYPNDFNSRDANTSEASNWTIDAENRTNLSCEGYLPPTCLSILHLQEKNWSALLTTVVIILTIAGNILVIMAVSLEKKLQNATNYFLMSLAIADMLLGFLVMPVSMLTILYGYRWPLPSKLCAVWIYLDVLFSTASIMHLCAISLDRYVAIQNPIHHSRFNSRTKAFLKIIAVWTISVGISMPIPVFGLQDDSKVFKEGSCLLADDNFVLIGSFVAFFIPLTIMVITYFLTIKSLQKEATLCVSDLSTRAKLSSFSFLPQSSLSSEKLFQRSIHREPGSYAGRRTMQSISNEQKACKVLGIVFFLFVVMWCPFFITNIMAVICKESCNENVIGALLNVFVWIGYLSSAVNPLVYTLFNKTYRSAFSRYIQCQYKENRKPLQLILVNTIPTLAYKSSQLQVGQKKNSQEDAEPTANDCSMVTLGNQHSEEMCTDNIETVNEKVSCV
# MIN6 prolif – inducers of MIN6 beta-cell proliferation, primary screen, ATP luminescence, uHTS | MIN6 cells proliferation, ATPlite luminescence, 48 h; cells starved in 0.2% serum; 100% = growth in 10% serum | proliferation, % at 10 µM | 330,000 tested, 0.29% active | AID 2380, 2010;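 active = compounds whose signal lies at least 3.5 SD above the mean of all wells on their plate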;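 note: 0% = DMSO-treated cells in low-serum medium and 100% = 10% serum control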
# ANO1 block – TMEM16A chloride channel inhibitors, primary screen, cell-based, HTS. 310,000 tested, 1.2% active. normalized B-score (activity score, 25-100; higher = stronger inhibition) at 10 µM. Anoctamin-1 (Mus musculus), Q8BHY3. AID 588511, 2011. HEK293 TMEM16A/YFP iodide influx fluorescence, ionomycin;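 active = ratio plate-corrected score three or more library SD toward inhibition, starting fluorescence score within five deviations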;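 note: score derived from kinetic fluorescence span divided by baseline fluorescence per well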
# MC4R antagonist – MC4R antagonists of cAMP signaling, primary screen, cell-based, TR-FRET, antagonist arm of biased-ligand search; MC4R-expressing cells, MTII-stimulated cAMP, LANCE TR-FRET; inhibition, % at 6.5 µM; 360,000 tested, 0.48% active; AID 540295, 2011;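 active = inhibition above its plate's cutoff, the mean of tested wells on that plate plus 3 SD, cut at about 29% in these data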;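 note: 0% = Melanotan II alone and 100% = Melanotan II plus saturating MCL0020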
#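 Test system: U2OS cells stably expressing human melanocortin 4 receptor (MC4R); also added: Melanotan II challenge; compound: 6.5 µM single dose; timing: 30-min compound preincubation, 1-h Melanotan II challenge, 1-h detection, room temperature; signal: Eu-cAMP/anti-cAMP TR-FRET, emission 671 nm; repeats: one well per compound, no replicates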
# TMEM16A act – TMEM16A chloride channel activators or potentiators, primary screen, cell-based, HTS; Anoctamin-1 (Mus musculus), Q8BHY3; HEK293 TMEM16A/YFP-H148Q/I152L, iodide quench fluorescence; hits give low values; B-score at 10 µM; 340,000 tested, 0.3% active; AID 623877, 2012;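 active = fluorescence-ratio B-score plate-corrected deviation score at least 3 library SD below zero, with starting fluorescence score within 5 deviations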;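 note: channel opened by trigger with iodide after compound preincubation; score built on the fluorescence ratio of max minus min over baseline; more negative score means more quench and so TMEM16A activation or potentiation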
# MC4R barr conf – MC4R beta-arrestin agonists, retest, confirmation, cell-based, luminescence, U2OS; shares compounds with MC4R ag barr; U2OS MC4R beta-arrestin recruitment; scaled DMSO 0%, Melanotan II 100%; activation, % at 8.9 µM; 2,400 tested, 31% active;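 active = mean activation across replicates above the hit cutoff set in the earlier primary screen, cut at about 8% in these data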
# MOR DOR agonist – agonists of MOR-DOR heterodimerization, counter-screen for MC4R biased agonist project, cell-based, luminescence. activation, % at 9.2 µM. shares compounds with MC4R ag barr. U2OS PathHunter beta-arrestin, beta-gal luminescence; percent of deltorphin B response, DMSO zero. 2,400 tested, 5.8% active;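 active = mean activation across replicates exceeds the hit threshold derived in the earlier primary screen, cut at about 18% in these data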;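 note: 100% = deltorphin B at 0.9 µM final and 0% = DMSO alone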
# * marks the source's active call; other numbers are inactive results; i = inactive; x = no result shown.
SMILES,MC4R ag barr,m5-HT2A agonist,MIN6 prolif,ANO1 block,MC4R antagonist,TMEM16A act,MC4R barr conf,MOR DOR agonist
CCOC(=O)c1ccc(N=Nc2c(C)[nH]n(-c3ccccc3)c2=O)cc1,-1,4,-4,i,-6,i,x,x
COc1ccc(OC)c(C2NC(=O)NC(C)=C2C(=O)OC2CCCCC2)c1 (centres undefined),0,0,-2,i,-1,i,x,x
CCCCCc1c(-c2ccc(OC)cc2)ncn1CCc1ccccc1OC,x,-9,x,x,x,x,x,x
CC(=O)Nc1nnc(SCC(=O)c2ccc3c(c2)Cc2ccccc2-3)s1,12*,-1,0,i,20,i,6,2
O=C(Oc1ccc(-c2nnco2)cc1)c1ccco1,0,2,-1,i,-4,i,x,x
CCCCCC(=O)N1C[C@H](n2cc(-c3ccc(F)cc3)nn2)[C@@H](O)C[C@@H]1c1ccc(Cl)cc1,3,3,x,x,24,x,x,x
Cc1ccc(C(=O)c2no[n+]([O-])c2C(=O)c2ccc(C)cc2)cc1,19*,0,-6,i,18,i,5,39*
COc1ccccc1C(=O)OC(C)CN1CCN(C)CC1 (centres undefined),1,2,-1,i,26,i,x,x
CCCCOC(=O)C1=C(C)Nc2ncnn2C1c1ccc(OC)c(OC)c1 (centres undefined),-1,-3,7,i,5,i,x,x
C=CCC[C@H](Cc1ccc(F)cc1)C(=O)OC[C@H](Cc1c[nH]c2ccccc12)NC(=O)[C@@H](CC=C)CC(=O)N[C@@H](CO)Cc1ccccc1,24*,-3,-5,x,8,i,15*,9
COc1ccc(C)cc1NC(=O)COC(=O)c1ccc2c(c1)OCO2,13*,-2,0,x,3,i,-4,3
Cc1ccccc1N(C(=O)Cc1c[nH]c2ccccc12)C(C(=O)NC1CCCCC1)c1ccco1 (centres undefined),21*,-4,0,i,-5,i,6,11
O=[N+]([O-])c1nn(-c2ccccc2)[n+]([O-])c1N1CCN(c2ccccc2)CC1,-2,-1,0,i,12,i,x,x
O=C1C2=C(NC(=S)NC2c2ccc(Cl)cc2)NC(c2ccc(Cl)cc2)N1c1ccc(Cl)cc1 (centres undefined),19*,11,-6,i,9,i,29*,9
CS(=O)(=O)N1CCN(c2ccc(NC(=O)c3ccc(-c4ccc(Cl)cc4)o3)cc2)CC1,12*,1,-4,i,1,i,-1,9
O=C(COC(=O)c1cnccn1)NCc1ccccc1Cl,-2,-3,x,x,3,x,x,x
N=C1/C(=C\c2ccc(OC(=O)c3ccco3)cc2)C(=O)N=C2SC=NN12,7,-4,x,x,-8,i,x,x
Cc1ccc(NC(=O)c2ccc3ncsc3c2)cc1S(=O)(=O)N(C)C,x,x,-4,i,x,x,x,x
O=C(Nc1ccc(-c2nnc(-c3ccco3)o2)cc1)C(c1ccccc1)c1ccccc1,23*,-1,-4,i,13,i,4,7
